Laboratory results taken from PMC6361391 (Chemical communications (Cambridge, England), 2017).
Values after ≈ are worked out from the molar mass of the structure shown. Where a SMILES comes first, the peptide text is derived from it. Bridges are numbered along the chain shown (N, C = ends). [ ]: non-standard residue; d: D form. d(aIle) = CC[C@H](C)[C@@H](N)C(=O)O; dNMeF = CN[C@H](Cc1ccccc1)C(=O)O

How the values were obtained:
[1] = test system: Streptococcus salivarius ATCC 13419; type: cell-based
[2] = test system: Staphylococcus aureus ATCC 29213; type: cell-based
[3] = test system: Staphylococcus epidermidis ATCC 14990; type: cell-based
[4] = test system: Enterococcus durans ATCC 6056; type: cell-based
[5] = type: physicochemical; conditions: pH 7.4
[6] = test system: Escherichia coli ATCC 10798; type: cell-based
Gram-positive bacteria = assay: MIC assays, overall activity across the Gram-positive bacteria; type: cell-based; conditions: overall grade (good, moderate, poor) from the MIC assays
How it was run: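 Five Gram-positive species, with E. coli as a Gram-negative negative control and the parent natural antibiotic as a positive control. The test compound was tested at 32, 16, 8, 4, 2, 1, 0.5 and 0.25 μg/mL (final), diluted from a 10 mg/mL stock in sterilized DMSO. Minimum inhibitory concentration was the read-out.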

[7] = test system: Bacillus subtilis ATCC 6051; type: cell-based
[8] = cited from earlier work

Compound | MIC, Streptococcus salivarius ATCC 13419 [1] [µg/mL] | MIC, Staphylococcus aureus ATCC 29213 [2] [µg/mL] | MIC, Staphylococcus epidermidis ATCC 14990 [3] [µg/mL] | MIC, Enterococcus durans ATCC 6056 [4] [µg/mL] | solubility in PBS buffer [5] | MIC, Escherichia coll ATCC 10798 [6] [µg/mL] | antibiotic activity (Gram-positive bacteria) | MIC, Bacillus subtilis ATCC 6051 [7] [µg/mL] | antibiotic activity ([8]; lysine scan of Arg10-teixobactin) | MIC values reported previously ([8]; earlier report of the same group) [µg/mL] | loss in activity relative to Arg10-teixobactin ([8]; residues 1 to 5 replaced with a dodecanoyl group)
CC[C@H](C)[C@H](NC(=O)[C@@H](C)NC)C(=O)N[C@@H](CO)C(=O)N[C@H](CCC(N)=O)C(=O)N[C@@H](C(=O)N[C@H](C(=O)N[C@@H](CO)C(=O)N[C@H]1C(=O)N[C@@H](C)C(=O)N[C@@H](CCCCN)C(=O)N[C@@H]([C@@H](C)CC)C(=O)O[C@H]1C)[C@@H](C)CC)[C@@H](C)CC [N-Me-D-Ala1,Lys10-teixobactin] | >32 | >32 | >32 | >32 | good | >32 | poor | >32 |  |  | 
Lys3,Arg10-teixobactin |  |  |  |  |  |  |  |  | active |  | 
CC[C@H](C)[C@H](NC(=O)[C@H](NC(=O)[C@@H](CCC(N)=O)NC(=O)[C@H](CO)NC(=O)[C@H](C)NC(=O)[C@@H](Cc1ccccc1)NC)[C@@H](C)CC)C(=O)N[C@@H](CO)C(=O)N[C@H]1C(=O)N[C@@H](C)C(=O)N[C@@H](CCCCN)C(=O)N[C@@H]([C@@H](C)CC)C(=O)O[C@H]1C [Ala2,Lys10-teixobactin] (H-[dNMeF]AS[dQ][d(aIle)]IS[dT]AKI; ester 8-C) | 32 (≈ 27.2 µM) | >32 | 32 (≈ 27.2 µM) | >32 | good | >32 | poor | 32 (≈ 27.2 µM) |  |  | 
CC[C@H](C)[C@H](NC(=O)[C@@H](Cc1ccccc1)NC)C(=O)N[C@@H](CO)C(=O)N[C@H](CCC(N)=O)C(=O)N[C@@H](C(=O)N[C@H](C(=O)N[C@@H](C)C(=O)N[C@H]1C(=O)N[C@@H](C)C(=O)N[C@@H](CCCCN)C(=O)N[C@@H]([C@@H](C)CC)C(=O)O[C@H]1C)[C@@H](C)CC)[C@@H](C)CC [Ala7,Lys10-teixobactin] (H-[dNMeF]IS[dQ][d(aIle)]IA[dT]AKI; ester 8-C) |  | >32 | 32 (≈ 26.7 µM) | >32 | good | >32 | poor | 32 (≈ 26.7 µM) |  |  | 
CC[C@H](C)[C@H](NC(=O)[C@@H](Cc1ccccc1)NC)C(=O)N[C@@H](CO)C(=O)N[C@H](C)C(=O)N[C@@H](C(=O)N[C@H](C(=O)N[C@@H](CO)C(=O)N[C@H]1C(=O)N[C@@H](C)C(=O)N[C@@H](CCCCN)C(=O)N[C@@H]([C@@H](C)CC)C(=O)O[C@H]1C)[C@@H](C)CC)[C@@H](C)CC [D-Ala4,Lys10-teixobactin] (H-[dNMeF]IS[dA][d(aIle)]IS[dT]AKI; ester 8-C) | 2 (≈ 1.72 µM) | 1 (≈ 0.862 µM) | 4 (≈ 3.45 µM) |  | good | >32 | moderate | 4 (≈ 3.45 µM) |  |  | 
CC[C@H](C)[C@H](NC(=O)[C@@H](Cc1ccccc1)NC)C(=O)N[C@@H](CO)C(=O)N[C@H](CCC(N)=O)C(=O)N[C@@H](C(=O)N[C@H](C(=O)N[C@@H](CO)C(=O)N[C@H]1C(=O)N[C@@H](C)C(=O)N[C@@H](C)C(=O)N[C@@H]([C@@H](C)CC)C(=O)O[C@H]1C)[C@@H](C)CC)[C@@H](C)CC [Ala10-teixobactin] | 1 (≈ 0.863 µM) | 1 (≈ 0.863 µM) | 4 (≈ 3.45 µM) | 8 (≈ 6.9 µM) |  | >32 | moderate |  |  |  | 
CC[C@H](C)[C@H](NC(=O)[C@@H](Cc1ccccc1)NC)C(=O)N[C@@H](C)C(=O)N[C@H](CCC(N)=O)C(=O)N[C@@H](C(=O)N[C@H](C(=O)N[C@@H](CO)C(=O)N[C@H]1C(=O)N[C@@H](C)C(=O)N[C@@H](CCCCN)C(=O)N[C@@H]([C@@H](C)CC)C(=O)O[C@H]1C)[C@@H](C)CC)[C@@H](C)CC [Ala3,Lys10-teixobactin] (H-[dNMeF]IA[dQ][d(aIle)]IS[dT]AKI; ester 8-C) | 0.5 (≈ 0.416 µM) | 0.5 (≈ 0.416 µM) | 1 (≈ 0.833 µM) | 4 (≈ 3.33 µM) |  | >32 | good | 1 (≈ 0.833 µM) |  |  | 
CC[C@H](C)[C@H](NC(=O)[C@@H](Cc1ccccc1)NC)C(=O)N[C@@H](CO)C(=O)N[C@H](CCC(N)=O)C(=O)N[C@@H](C(=O)N[C@H](C(=O)N[C@@H](CO)C(=O)N[C@H]1C(=O)N[C@@H](C)C(=O)N[C@@H](CCCCN)C(=O)N[C@@H]([C@@H](C)CC)C(=O)O[C@H]1C)[C@@H](C)CC)[C@@H](C)CC [Lys10-teixobactin] | 0.5 (≈ 0.411 µM) | 0.5 (≈ 0.411 µM) | 0.5 to 1 | 2 (≈ 1.64 µM) |  | >32 | good | 1 (≈ 0.822 µM) |  | 0.25 to 1 | 
CC[C@H](C)[C@H](NC(=O)[C@@H](Cc1ccccc1)NC)C(=O)N[C@@H](CO)C(=O)N[C@H](CCC(N)=O)C(=O)N[C@@H](C(=O)N[C@H](C(=O)N[C@@H](CO)C(=O)N[C@H]1C(=O)N[C@@H](C)C(=O)N[C@@H](CCCCN)C(=O)N[C@@H](C)C(=O)O[C@H]1C)[C@@H](C)CC)[C@@H](C)CC [Lys10,Ala11-teixobactin] (H-[dNMeF]IS[dQ][d(aIle)]IS[dT]AKA; ester 8-C) | 2 (≈ 1.7 µM) | 4 (≈ 3.41 µM) | 8 (≈ 6.81 µM) | >32 | good | >32 | moderate | 8 (≈ 6.81 µM) |  |  | 
lipobactin |  |  |  |  |  |  |  |  |  |  | two- to fourfold loss in activity
CC[C@H](C)[C@H](NC(=O)[C@@H](Cc1ccccc1)NC)C(=O)N[C@@H](CO)C(=O)N[C@H](CCC(N)=O)C(=O)N[C@@H](C(=O)N[C@@H](C)C(=O)N[C@@H](CO)C(=O)N[C@H]1C(=O)N[C@@H](C)C(=O)N[C@@H](CCCCN)C(=O)N[C@@H]([C@@H](C)CC)C(=O)O[C@H]1C)[C@@H](C)CC [Ala6,Lys10-teixobactin] (H-[dNMeF]IS[dQ][d(aIle)]AS[dT]AKI; ester 8-C) | >32 | >32 | >32 | >32 | good | >32 | poor | >32 |  |  | 
CC[C@H](C)[C@H](NC(=O)[C@@H](C)NC(=O)[C@@H](CCC(N)=O)NC(=O)[C@H](CO)NC(=O)[C@@H](NC(=O)[C@@H](Cc1ccccc1)NC)[C@@H](C)CC)C(=O)N[C@@H](CO)C(=O)N[C@H]1C(=O)N[C@@H](C)C(=O)N[C@@H](CCCCN)C(=O)N[C@@H]([C@@H](C)CC)C(=O)O[C@H]1C [D-Ala5,Lys10-teixobactin] (HELM PEPTIDE1{[CN[C@H](Cc1ccccc1)C(=O)[*:2]].I.S.[dQ].[dA].I.S.[C[C@H](O[*:3])[C@@H](N[*:1])C(=O)[*:2]].A.K.I}$PEPTIDE1,PEPTIDE1,8:R3-11:R2$$$V2.0) |  | >32 |  | >32 | good | >32 | poor |  |  |  | 
